This note sets out measurements from ChEMBL document CHEMBL5154854, “Identification of a Vitamin-D Receptor Antagonist, MeTC7, which Inhibits the Growth of Xenograft and Transgenic Tumors In Vivo” (J Med Chem, 2022).

The target of this experiment is T1, Vitamin D3 receptor (Homo sapiens) (UniProt P11473).
T1 sequence (whole entry): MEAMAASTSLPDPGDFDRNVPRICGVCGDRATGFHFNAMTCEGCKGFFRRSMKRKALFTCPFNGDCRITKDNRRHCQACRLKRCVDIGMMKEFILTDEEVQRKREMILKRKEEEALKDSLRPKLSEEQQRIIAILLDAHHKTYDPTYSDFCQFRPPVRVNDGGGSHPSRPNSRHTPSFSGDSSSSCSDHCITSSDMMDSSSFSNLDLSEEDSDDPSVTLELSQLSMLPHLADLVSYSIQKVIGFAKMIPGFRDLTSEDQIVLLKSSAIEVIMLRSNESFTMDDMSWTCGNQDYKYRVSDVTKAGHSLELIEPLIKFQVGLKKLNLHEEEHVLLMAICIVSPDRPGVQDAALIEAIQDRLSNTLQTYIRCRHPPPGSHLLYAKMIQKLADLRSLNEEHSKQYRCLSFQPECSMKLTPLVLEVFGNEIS
Put plainly: Antagonist activity at VDR LBD (unknown origin) using Alexa Fluor 647-labeled SRC2-3 as substrate incubated for 2 hrs in presence of calcitriol by fluorescence polarization assay. The essentials:
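VDR-LBD (0.1 μM) with Alexa Fluor 647-labelled SRC2-3 (17.5 nM) and 10 nM 1,25(OH)2D3 in 25 mM PIPES, 50 mM NaCl, 0.01% NP-40, pH 6.75. Compounds were serially diluted 1:2 from 10 mM DMSO stocks and incubated 2 h. Polarization was read at 635/685 nm. Three independent experiments in quadruplicate; IC50 by variable-slope nonlinear regression.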
(In general: Fluorescence polarisation rises when a labelled molecule tumbles more slowly, as on binding a larger partner.)

For the compound `CC(C)CCC[C@@H](C)[C@H]1CC[C@@H]2[C@]1(C)CCC1[C@]23C=C[C@]2(C[C@@H](O)CC[C@]12C)n1c(=O)n(C)c(=O)n13` (stereo partly specified), the Activity is > 100 µM.
